hERG rescue – compounds protecting human hERG from proarrhythmic drug block. Q12809. CHO-hERG, FluxOR thallium flux, dofetilide IC70 present. activation (rescue from dofetilide block), less the hit threshold, % at 10 µM. 310,000 tested, 0.51% active;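 active means activation above the mean of controls blocked by dofetilide plus 5 SD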;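 further: thallium influx through hERG after potassium depolarization seen as dye fluorescence rise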
KCNK3 block – human KCNK3 channel inhibition, primary screen | O14649 | CHO-KCNK3 thallium flux, FluxOR fluorescence; stronger effect = lower value | B-score at 10 µM | 340,000 tested, 0.84% active;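 active means B-score under library mean minus 4 SD, starting fluorescence ratio at most library mean plus 5 SD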;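 further: more negative B-score means stronger inhibition of thallium flux through KCNK3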
Target sequence (O14649 whole entry, looked up): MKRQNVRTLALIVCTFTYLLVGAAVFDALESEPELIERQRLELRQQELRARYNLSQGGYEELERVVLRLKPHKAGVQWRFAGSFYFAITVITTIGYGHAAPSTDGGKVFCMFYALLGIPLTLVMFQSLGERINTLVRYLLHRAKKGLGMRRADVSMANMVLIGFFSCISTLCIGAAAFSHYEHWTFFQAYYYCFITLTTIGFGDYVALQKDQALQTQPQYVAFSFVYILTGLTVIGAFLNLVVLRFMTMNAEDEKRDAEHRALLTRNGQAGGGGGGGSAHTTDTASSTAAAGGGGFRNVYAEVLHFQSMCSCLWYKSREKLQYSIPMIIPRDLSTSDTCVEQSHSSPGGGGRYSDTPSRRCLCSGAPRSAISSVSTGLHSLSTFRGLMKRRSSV
KCNQ1 inh – inhibitors of human KCNQ1 potassium channel; P51787; 310,000 tested, 1.3% active; AID 2642; B-score at 10 µM; CHO-K1 KCNQ1, FluxOR thallium flux fluorescence; stronger effect = higher value;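 active means compounds whose thallium flux B-score, printed positive for inhibition, exceeds three library SD while starting fluorescence stays within three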;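 further: channel opened by potassium depolarization with thallium stimulus after 20 min compound exposure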
KCNK9 block – inhibitors of human KCNK9 two-pore domain potassium channel. 310,000 tested, 1.2% active. Q9NPC2. AID 488922. B-score at 10 µM. HEK293 KCNK9, FluxOR thallium flux fluorescence; stronger effect = lower value;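 active means ratio B-score over 3 SD below the library mean, with starting fluorescence within 5 SD of its mean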;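 further: negative B-score means less thallium flux so channel inhibition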
KCNQ1 act – potentiators or activators of human KCNQ1 potassium channel. P51787. CHO-K1 KCNQ1, thallium flux FluxOR fluorescence; stronger effect = higher value. B-score at 10 µM. 310,000 tested, 0.35% active;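 active means fluorescence ratio B-score, a plate-corrected score, at least three library SD, with initial intensity B-score within 5 SD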
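Assay system: stable KCNQ1 CHO-K1 line; medium: assay buffer, equal DMSO in all wells; timing: 90 min dye loading and 20 min compound exposure, both at room temperature; technique: kinetic FluxOR thallium fluorescence, 10-s 1-Hz baseline, 110-s post-stimulus read; read-out basis: B score of baseline-normalized fluorescence ratio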
KCNK3 inh conf – confirmation of human KCNK3 two-pore domain potassium channel inhibitors | shares compounds with KCNK3 block | CHO-KCNK3 thallium flux, FluxOR fluorescence; 0% buffer, 100% carvedilol maximal block | ratio percent of control, % at 10 µM | 2,400 tested, 99% active | AID 651638;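 active means ratio percent of control, averaged over triplicates, above buffer control mean plus 5 SD, cut at about 64% in these data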;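 further: ratio is the fluorescence rise from min to max over baseline after thallium stimulus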
KCNK3 uninduced – KCNK3 inhibitor counter-screen hit in non-induced cells. shares compounds with KCNK3 block. non-induced KCNK3 parental cells, FluxOR thallium flux; stronger effect = lower value. thallium flux ratio (lower = more inhibition) at 10 µM. 2,400 tested, 40% active;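 active means thallium flux ratio, averaged over three wells, more than 5 SD below the buffer control mean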;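 further: host cells are CHO cells without KCNK3 induction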
Of the large screens only hits and unclear results are named; the others gave an inactive call (follow-up assays come after a bar, where shown). Only some compounds are listed: those with a hit (about 3.1% of all), similar ones and a draw of the others.

COc1cccc(-c2nc(CS(=O)(=O)CC(=O)NC3CCC(C)CC3)c(C)o2)c1 (stereo not drawn)	KCNK3 block -10.4 | KCNK3 inh conf inactive | KCNK3 uninduced inactive
O=C(Nc1ccc(Cl)c(Cl)c1)N1N=CCC1c1ccccc1 (stereo not drawn)	KCNK3 block -9.5, KCNK9 block -6.63 | KCNK3 inh conf 116.3 | KCNK3 uninduced inactive
COc1ccc(OCC(=O)N/N=C(/C)Cc2ccccc2)cc1	none
CC(C)C(CCNC(=O)CC(Cc1ccccc1)c1ccco1)c1ccco1 (stereo not drawn)	KCNK3 block -9.4 | KCNK3 inh conf 120 | KCNK3 uninduced 0.15
O=C(c1ccccc1)C1(c2ccccc2)OC1c1ccccc1 (stereo not drawn)	none (no result: hERG rescue, KCNQ1 inh, KCNK9 block, KCNQ1 act)
COc1ccc(Br)cc1CN(C)CC(=O)NCCc1ccccc1	KCNK3 block -10.2 | KCNK3 inh conf 101.7 | KCNK3 uninduced inactive
CCSc1nc(-c2ccc(OC)cc2)ccc1C#N	KCNK3 block -8.8 | KCNK3 inh conf 113 | KCNK3 uninduced inactive
NN=C1c2ccccc2C(=O)C1C(=O)C(c1ccccc1)c1ccccc1 (stereo not drawn)	KCNK3 block -14 (no result: hERG rescue, KCNQ1 inh, KCNK9 block, KCNQ1 act) | KCNK3 inh conf 138 | KCNK3 uninduced 0.097
CCc1c(C)nc2cc(-c3ccc(OC)c(OC)c3)nn2c1N1CCCC1	KCNK3 block -9.6 | KCNK3 inh conf 109 | KCNK3 uninduced inactive
Cc1nnc2n(-c3ccccc3)c(=O)c3c4c(sc3n12)COC(C(C)C)C4 (stereo not drawn)	none
Cc1ccc(S(=O)(=O)N(C)C)cc1NC(=O)C(C)N(C)CCOc1ccc(Cl)cc1 (stereo not drawn)	KCNK3 block -9.4 | KCNK3 inh conf 79 | KCNK3 uninduced inactive
Cc1ccc(NC(=O)C2COc3ccccc3O2)cc1S(=O)(=O)N1CCCCC1 (stereo not drawn)	none (no result: hERG rescue, KCNQ1 inh, KCNK9 block, KCNQ1 act)
O=C(O)c1cc([N+](=O)[O-])ccc1C(=O)Nc1ccccc1	none
Cc1cc2c(Nc3ccc(C(=O)O)cc3)ncnc2s1	KCNK3 block -10 | KCNK3 inh conf 62 | KCNK3 uninduced inactive
COc1ccccc1-c1cc(C(=O)N/N=C/c2cccs2)c2ccccc2n1	KCNK3 block -9.4 | KCNK3 inh conf 109 | KCNK3 uninduced inactive
O=C(CCNS(=O)(=O)c1ccccc1F)N1CCN(C(c2ccccc2)c2ccccc2)CC1	KCNK3 block -8.9, KCNK9 block -7.4 | KCNK3 inh conf 101 | KCNK3 uninduced inactive
CCOc1ccccc1NC(=O)C(NCCc1ccc(OC)cc1)c1ccccc1 (stereo not drawn)	KCNK3 block -10, KCNQ1 inh 6 | KCNK3 inh conf 132 | KCNK3 uninduced 0.13
Cc1cccc(-n2c(SCC(=O)Nc3nnc(C)s3)nnc2-c2ccoc2C)c1	KCNK3 block -13.7 | KCNK3 inh conf 66.0 | KCNK3 uninduced 0.157
O=C(CC(c1ccccc1)c1ccccc1O)NCc1ccccc1 (stereo not drawn)	KCNK3 block -8.8 | KCNK3 inh conf 95 | KCNK3 uninduced inactive
CCOc1cc(NC(=O)C2CC2)c(OCC)cc1NC(=O)c1ccccc1OCC	KCNK3 block -8.7 | KCNK3 inh conf 102 | KCNK3 uninduced inactive
CCCSc1nc(C)cc(=O)[nH]1	none
CCCCCCNCc1ccc(Br)cc1	KCNK3 block -9.7 | KCNK3 inh conf 77 | KCNK3 uninduced inactive
Cc1sc2ncnc(N3CCC(C(=O)Nc4ccc(Br)cc4Br)CC3)c2c1C	KCNK3 block -8.75 | KCNK3 inh conf 113.0 | KCNK3 uninduced inactive
O=C1C(=NO)C(c2ccccc2)Oc2ccccc21 (stereo not drawn)	none (no result: hERG rescue, KCNQ1 inh, KCNK9 block, KCNQ1 act)
O=C(Nc1cccc2cccnc12)c1ccc(Cl)cc1	KCNK3 block -8.9 | KCNK3 inh conf 103 | KCNK3 uninduced inactive
CCN(C(=O)COC(=O)CCCOc1ccccc1)c1c(N)n(Cc2ccccc2)c(=O)[nH]c1=O	none (no result: hERG rescue, KCNQ1 inh, KCNK9 block, KCNQ1 act)
COc1ccc(C(C)C)cc1S(=O)(=O)n1cnc(C)c1	none
COc1c(O)cc(O)c2c(=O)cc(-c3ccccc3)oc12	none (no result: hERG rescue, KCNQ1 inh, KCNK9 block, KCNQ1 act)
O=C1NC(=O)C2(CCCCCCC2)N1	none (no result: hERG rescue, KCNQ1 inh, KCNK9 block, KCNQ1 act)
CC(C)Sc1nc(N2CCCC2)c2c(c1C#N)CC(C)(C)OC2	KCNK3 block -10 | KCNK3 inh conf 118 | KCNK3 uninduced 0.14
Cc1ccc2c(c1)C(=O)CC(c1ccccc1)S2 (stereo not drawn)	none (no result: hERG rescue, KCNQ1 inh, KCNK9 block, KCNQ1 act)
O=C(Nc1nc(-c2ccc3c(c2)OCO3)cs1)C1COc2ccccc2O1 (stereo not drawn)	KCNK3 block -11 | KCNK3 inh conf 109 | KCNK3 uninduced inactive
Cc1ccc(C)c(NC(=O)C(=O)NCCc2c[nH]c3ccccc23)c1	none
CSc1ccc(CN(C)C(=O)COc2ccc(C(=O)c3ccccc3)cc2)cc1	KCNK3 block -9.4 | KCNK3 inh conf 101 | KCNK3 uninduced inactive
C=CCn1c(SCC(=O)N2c3ccccc3Sc3ccccc32)nnc1-c1ccco1	none
Cc1ccc(NC(=O)CN2CCc3cc4c(cc3C2C)OCCCO4)cc1 (stereo not drawn)	none
COc1ccc(OC)c(/C=C/C(=O)c2ccc(Cl)cc2)c1	KCNK3 block -10, KCNK9 block -6.9 | KCNK3 inh conf 120 | KCNK3 uninduced 0.16
COc1ccc([C@H]2C(C(=O)O)=C[C@@H](CC3CCCC3)N2S(=O)(=O)c2ccc(C)cc2)cc1OC	none (no result: hERG rescue, KCNQ1 inh, KCNK9 block, KCNQ1 act)
CCCn1c(CCC(=O)O)nc2cc(S(N)(=O)=O)ccc21	none
Cc1cc(C)c(NC(=O)CN(C)CC(=O)Nc2cccc(S(=O)(=O)N(C)c3ccccc3)c2)c(C)c1	none (no result: hERG rescue, KCNQ1 inh, KCNK9 block, KCNQ1 act)
O=C(/C=C/Nc1ccc(Oc2ccccc2Cl)cc1)c1ccco1	KCNK3 block -14 | KCNK3 inh conf 107 | KCNK3 uninduced inactive
COc1ccc(-n2c(=S)[nH]c3ccccc32)cc1	none
COc1cccc(NC(=O)CN(C)C(=O)/C=C/c2cn(-c3ccccc3)nc2-c2ccc(C)cc2)c1	KCNK3 block -8.7, KCNQ1 inh 10 | KCNK3 inh conf 92 | KCNK3 uninduced inactive
O=C(CCCN1CCOCC1)c1ccc2c(c1)OCCO2	none
Cc1cccc(NC(=O)c2ccc(N(C)C3CCCCC3)c([N+](=O)[O-])c2)n1	KCNK3 block -11 | KCNK3 inh conf 128 | KCNK3 uninduced 0.12
Cc1[nH]n(-c2ccccc2)c(=O)c1N=Nc1ccccc1C(=O)O	none
COc1ccc(OC)c(NC(=S)N2c3ccccc3CC2C)c1 (stereo not drawn)	KCNK3 block -9.09 | KCNK3 inh conf 105.0 | KCNK3 uninduced inactive
COc1cccc(CN(C)C(=O)c2ccc(COc3ccc(Cl)cc3)cc2)c1OC	KCNK3 block -11 | KCNK3 inh conf 134 | KCNK3 uninduced 0.15
